Data on 2 molecules can be found in ChEMBL document CHEMBL4428077, “Synthesis and Biological Evaluation of N-((1-(4-(Sulfonyl)piperazin-1-yl)cycloalkyl)methyl)benzamide Inhibitors of Glycine Transporter-1” (J Med Chem, 2016).

Molecules are shown by their SMILES. Bounds are passed on as bounds.

A short description of data set [1]: Drug level in cynomolgus monkey plasma at 3 mg/kg, po measured at 24 hrs post dose by LC-MS/MS analysis. Type of data set: ADME, organism-based, Macaca fascicularis.
Data set [2] in a line: Drug level in po dosed Sprague-Dawley rat brain measured 2 hrs post dose by LC-MS/MS analysis. It is filed as ADME, organism-based. The note with it: in vivo.
Data set [3] is described as follows: Apparent terminal half life in Sprague-Dawley rat plasma at 10 mg/kg, po or 2 mg/kg, iv administered as single dose by LC-MS/MS analysis. Type of data set: ADME, organism-based. The conditions noted are these: read-out: betat1/2(app) (converted). A digest of the protocol: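 Single-dose PK in drug-naive adult male Sprague−Dawley rats, n = 3 per group: 3.1 μmol/kg IV in 5% DMSO/10% Solutol in saline (5 mL/kg), or 15.7 μmol/kg PO in 5% Solutol/10% Captisol in 25 mM PBS, pH adjusted to 2 with HCl. Plasma parameters reported as mean ± SD.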

A short description of data set [4]: Total clearance in Sprague-Dawley rat at 10 mg/kg, po or 2 mg/kg, iv administered as single dose measured up to 24 hrs post dose by LC-MS/MS analysis. Type of data set: ADME, organism-based. The conditions noted are these: in vivo. A digest of the protocol:
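Groups of three drug-naive adult male Sprague–Dawley rats, single dose: IV 3.1 μmol/kg in 5% DMSO/10% Solutol in saline (5 mL/kg), or PO 15.7 μmol/kg in 5% Solutol/10% Captisol in 25 mM PBS adjusted to pH 2 with HCl. Plasma concentration–time data give the parameters; mean ± SD.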

Data set [5] in a line: Drug level in cynomolgus monkey plasma at 3 mg/kg, po measured at 2 hrs post dose by LC-MS/MS analysis. It is filed as ADME, organism-based, Macaca fascicularis.
The nature of data set [6]: Drug level in cynomolgus monkey plasma at 3 mg/kg, po measured at 4 hrs post dose by LC-MS/MS analysis. It is filed as ADME, organism-based, Macaca fascicularis.
Data set [7] in a line: Oral bioavailability in Sprague-Dawley rat at 10 mg/kg administered as single dose measured up to 24 hrs post dose by LC-MS/MS analysis. It is filed as ADME, organism-based. The note with it: in vivo. A digest of the protocol: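 Male Sprague-Dawley rats, n = 3 per group. Dosing was 3.1 μmol/kg IV (5% DMSO / 10% Solutol in saline, 5 mL/kg) and 15.7 μmol/kg PO (5% Solutol / 10% Captisol in 25 mM PBS, pH 2). F = (AUC_INF,po × Dose_iv)/(AUC_INF,iv × Dose_po). Mean ± SD.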

In data set [8] the test system is Rattus norvegicus. As to the kind of experiment: In vivo inhibition of glycine transporter-1 in Sprague-Dawley rat assessed as CSF glycine level at 1 mg/kg, po qd for 5 days measured 2 hrs post last dose by LC-MS/MS analysis relative to control. Type of data set: functional. Further details: scale not given: the % may be the effect or the level left. A digest of the protocol:
(§1)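 Drug-naive Sprague-Dawley rats, n = 5 per group, dosed orally once daily for 5 days with vehicle or 1.6, 4.8 or 16.1 μmol/kg. Vehicle was 5% Solutol / 20% Captisol in 25 mM PBS, pH 2. Killed 2 h or 48 h after the last dose. CSF glycine was expressed as % of vehicle control (vehicle 2 h post last dose), mean ± SEM. Two-way ANOVA with Tukey test.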

Data set [9] can be described thus: Drug level in Sprague-Dawley rat CSF at 100 mg/kg, po measured 2 hrs post dose by LC-MS/MS analysis. It is filed as ADME, organism-based, Cerebrospinal fluid. The conditions noted are these: read-out: Drug uptake. In outline: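 Drug-naive Sprague−Dawley rats (n = 4−5/group) were dosed orally once in 5% Solutol plus 20% Captisol in 25 mM PBS, pH 2, and euthanized 2 h later by CO₂. CSF was drawn from the cisterna magna. Drug was measured in CSF, brain and plasma; data as mean ± SEM.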

Data set [10] deals with Rattus norvegicus. As to the kind of experiment: In vivo inhibition of glycine transporter-1 in Sprague-Dawley rat assessed as CSF glycine level at 3 mg/kg, po qd for 5 days measured 2 hrs post last dose by LC-MS/MS analysis relative to control. It is filed as functional. Further details: scale not given: the % may be the effect or the level left. A digest of the protocol: as §1

The test system of data set [11] is Rattus norvegicus. As to the kind of experiment: In vivo inhibition of glycine transporter-1 in Sprague-Dawley rat assessed as CSF glycine level at 30 mg/kg, po measured 2 hrs post dose by LC-MS/MS analysis relative to control. Further details: scale not given: the % may be the effect or the level left. Type of data set: functional. A digest of the protocol:
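Drug-naive Sprague-Dawley rats, n = 5 per group, given acute oral doses of 0.4-160.9 μmol/kg (0.3-100 mg/kg). Vehicle was Solutol 5% in 20% Captisol / 25 mM PBS, pH 2. Killed 2 h post-dose. CSF glycine was quantified by LC-MS/MS with a deuterated-glycine standard and expressed as % vehicle control, mean ± SEM. Two-way ANOVA with Tukey test.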

In [1], `CC(NC(=O)c1ccc(C(F)(F)F)cc1Cl)C1(N2CCN(S(=O)(=O)c3cn(C)nn3)CC2)CCC(F)(F)CC1.Cl` (single isomer, unassigned; (+)) came in with a concentration at 24 h below 1 ng/mL. Besides, the Drug uptake result in data set [2] is reported as “Dose-dependent effect”. The half-life in [3] was 260 min. The molecule further came in with a clearance in data set [4] of 23.3 mL/min/kg. Also, in [5], the concentration at 2 h came to 3.6 ng/mL. The molecule also gave a concentration at 4 h in [6] of 3.7 ng/mL. Moreover, in [7], the bioavailability stood at 27.2%.

For `Cl.Cn1cc(S(=O)(=O)N2CCN(C3(CNC(=O)c4ccc(C(F)(F)F)cc4Cl)CCC(F)(F)CC3)CC2)nn1`, the Activity in [8] is given as 188%; in data set [10], 266.3%; in data set [11], 317.2%. In addition, in [9], the concentration at 2 h is 7.6 nM.

What is called bioavailability is the share of a dose that reaches the circulation, judged against a reference dose that is usually intravenous.
